Source: ChEMBL document CHEMBL1124456, “Synthesis and structure-activity relationship of substituted tetrahydro- and hexahydro-1,2-benzisothiazol-3-one 1,1-dioxides and thiadiazinones: potential anxiolytic agents” (J Med Chem, 1989)
Blank lines part the entries; values can stand above or below the compound they belong to. The source made the active and inactive calls. The rule behind the calls is not given here.

What was measured:
[1] = target: D(2) dopamine receptor (Rattus norvegicus, UniProt P61169); assay: In vitro ability to inhibit [3H]spiperone binding to Dopamine receptor D2 of rat limbic structures.; format: tissue-based, Limbic system
D(2) dopamine receptor, sequence (P61169 whole entry): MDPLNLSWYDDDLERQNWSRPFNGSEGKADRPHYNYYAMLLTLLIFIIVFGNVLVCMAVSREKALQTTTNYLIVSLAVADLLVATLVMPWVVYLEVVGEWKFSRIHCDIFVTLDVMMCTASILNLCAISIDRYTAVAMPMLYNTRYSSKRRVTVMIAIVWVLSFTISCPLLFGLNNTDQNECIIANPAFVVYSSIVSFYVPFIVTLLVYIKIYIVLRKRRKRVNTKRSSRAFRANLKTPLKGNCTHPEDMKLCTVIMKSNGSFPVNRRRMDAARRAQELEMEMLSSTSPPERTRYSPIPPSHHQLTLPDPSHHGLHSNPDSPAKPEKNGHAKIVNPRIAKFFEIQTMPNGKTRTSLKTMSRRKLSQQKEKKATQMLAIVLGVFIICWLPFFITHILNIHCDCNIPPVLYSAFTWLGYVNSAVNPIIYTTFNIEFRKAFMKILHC

[2] = species on record: Rattus norvegicus; assay: Anti psychotic activity was evaluated from the ability to block discrete trial conditioned avoidance response (CAR) of rats (95%CI) from 37-73; format: functional
Procedure, shortened: (§1)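 Discrete-trial conditioned avoidance in male CD rats kept at about 400–450 g body weight. Dosing was ip or po, 30 min before testing, with at least five rats per dose (20 or 40 mg/kg, or a dose range). Computer recorded intertrial, avoidance and escape responses and no-response trials. Avoidance-block trials were taken as % of total trials, with control avoidance set at 100%. AB50 came from a least-squares dose-effect regression line.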

[3] = target: T1, 5-hydroxytryptamine receptor 1A (Rattus norvegicus, UniProt P19327); assay: In vitro ability to inhibit [3H]8-OH-DPAT binding to 5-hydroxytryptamine 1A receptor of rat hippocampus and value ranges from 27 - 42; format: tissue-based
T1 sequence (P19327 whole entry): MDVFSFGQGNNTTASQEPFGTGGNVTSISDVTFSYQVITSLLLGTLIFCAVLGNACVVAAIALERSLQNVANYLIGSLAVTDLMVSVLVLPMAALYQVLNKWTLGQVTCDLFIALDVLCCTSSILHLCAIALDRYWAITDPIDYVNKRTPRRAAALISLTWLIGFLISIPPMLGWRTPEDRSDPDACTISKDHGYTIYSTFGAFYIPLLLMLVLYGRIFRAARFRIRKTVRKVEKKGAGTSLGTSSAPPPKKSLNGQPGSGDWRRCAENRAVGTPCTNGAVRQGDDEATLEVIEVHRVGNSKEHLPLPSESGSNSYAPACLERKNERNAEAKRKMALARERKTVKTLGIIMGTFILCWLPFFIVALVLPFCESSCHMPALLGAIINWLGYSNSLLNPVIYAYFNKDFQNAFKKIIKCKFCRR

[4] = target: D(2) dopamine receptor (Rattus norvegicus) (UniProt P61169); assay: Inhibition of [3H]-spiperone binding to dopamine receptor D2 of rat limbic structures at 1 uM.; details: Limbic system
D(2) dopamine receptor (Rattus norvegicus), sequence (P61169 whole entry): as the sequence (P61169 whole entry) above

[5] = species on record: Rattus norvegicus; assay: Anti-psychotic activity from the ability to block discrete trial conditioned avoidance response (CAR) of rats.; format: functional; procedure, shortened: as §1
[6] = target: T1, 5-hydroxytryptamine receptor 1A; assay: In vitro ability to inhibit [3H]8-OH-DPAT binding to 5-hydroxytryptamine 1A receptor of rat hippocampus ([…]) from 12 to 17; format: tissue-based
[7] = target: T1, 5-hydroxytryptamine receptor 1A; assay: In vitro ability to inhibit [3H]8-OH-DPAT binding to 5-hydroxytryptamine 1A receptor of rat hippocampus and the value ranges from 48 to 59; format: tissue-based
[8] = Partition coefficient (logP); format: physicochemical; details: octanol/water
[9] = target: D(2) dopamine receptor (Rattus norvegicus) (UniProt P61169); assay: Inhibition of [3H]spiperone binding to Dopamine receptor D2 of rat limbic structures; format: tissue-based; parameters: concentration or dose not given beside the values; details: Limbic system, concentration not given here
[10] = system: Rattus norvegicus; assay: Compound was tested for antagonism of apomorphine-induced climbing behavior, after intraperitoneal dosing; 1-23; format: functional; details: ip
[11] = target: T1, 5-hydroxytryptamine receptor 1A; assay: In vitro ability to inhibit [3H]8-OH-DPAT binding to 5-hydroxytryptamine 1A receptor of rat hippocampus ([…]) from 391-841; format: tissue-based
[12] = target: Adrenergic receptor alpha-2 (Rattus norvegicus) (UniProt P22086+P19328+P22909); assay: Percent inhibition of Alpha-2 adrenergic receptor at 1 uM; format: protein assay
[13] = target: Adrenergic receptor alpha-1 (Rattus norvegicus) (UniProt P15823+P23944+P43140); assay: Percent inhibition of Alpha-1 adrenergic receptor at 1 uM; format: protein assay
[14] = target: GABA-A receptor; anion channel (Rattus norvegicus) (UniProt O09028+P15431+P18506+P18508+P19969+P20236+P23574+P23576+P28471+P28473+P30191+P62813+P63079+P63138+Q91ZM7+Q9ES14); assay: Percent inhibition of GABA-A benzodiazepine receptor at 1 uM; format: protein-complex assay
Procedure, shortened: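 Male Sprague-Dawley rat brain (cerebellum and pons-medulla removed) was homogenized in 0.32 M sucrose to give a 30000g pellet, resuspended in Tris-HCl pH 7.5. Membranes were incubated with 1.5×10^-9 M [³H]diazepam (2.0 mL final) for 30 min at 4 °C, GF/C filtered, washed ice-cold and scintillation counted. Nonspecific binding was taken with 3×10^-6 M cold diazepam. Drug was tested at 1 μM.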

[15] = target: Adrenergic receptor beta (Rattus norvegicus) (UniProt P18090+P10608+P26255); assay: Percent inhibition of Beta adrenergic receptor at 1 uM; format: protein assay
[16] = species on record: Rattus norvegicus; assay: Percent inhibition of QNB receptor at 1 uM
[17] = system: Rattus norvegicus; assay: Compound was tested for antagonism of apomorphine-induced climbing behavior, after intraperitoneal dosing; 7-101; format: functional; details: ip
[18] = system: Rattus norvegicus; assay: Compound was tested for antagonism of apomorphine-induced stereotyped behavior, after intraperitoneal dosing; NA= Inactive; format: functional, organism-based
Procedure, shortened: (§2)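 High-dose apomorphine-induced stereotyped behavior procedure. Test agents were given ip at doses up to 60 mg/kg.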

[19] = system: Rattus norvegicus; assay: In vivo ability (10.0 mg/kg) was to antagonize serotonin syndrome; format: functional
[20] = system: Rattus norvegicus; assay: In vivo ability (40.0 mg/kg) was to elicit serotonin syndrome; format: functional
[21] = target: D(2) dopamine receptor (Rattus norvegicus) (UniProt P61169); assay: In vitro percent inhibition of [3H]spiperone binding to Dopamine receptor D2 of rat limbic structures at 1 uM; format: tissue-based; details: Limbic system
[22] = target: T1, 5-hydroxytryptamine receptor 1A; assay: In vitro ability to inhibit [3H]8-OH-DPAT binding to 5-hydroxytryptamine 1A receptor of rat hippocampus and value ranges from 6 - 13; format: tissue-based
[23] = species on record: Rattus norvegicus; assay: (§3) Antipsychotic activity was evaluated from the ability to block discrete trial conditioned avoidance response (CAR) of rats; format: functional
Procedure, shortened: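 Male CD rats (about 400–450 g) trained in discrete-trial avoidance. Compound given ip or po 30 min before testing, at 20 or 40 mg/kg or over a dose range, with at least five rats per dose. Intertrial, avoidance, escape and no-response trials were recorded. Avoidance block is the percentage of trials without avoidance. AB50 comes from a least-squares dose–effect regression line.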

[24] = system: Rattus norvegicus; assay: Compound was tested for antagonism of apomorphine-induced climbing behavior, after intraperitoneal dosing; format: functional; details: ip
[25] = system: Rattus norvegicus; assay: Compound was tested for antagonism of apomorphine-induced stereotyped behavior, after intraperitoneal dosing; NA is Inactive; format: functional, organism-based; procedure, shortened: as §2
[26] = system: Rattus norvegicus; assay: In vivo ability (10.0 mg/kg) was to elicit serotonin syndrome in rat; format: functional
Procedure, shortened: (§4)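 Rat in vivo test adapted from published serotonin syndrome methods. Agents given ip; 5-MeO-DMT at 3.0 mg/kg ip was used to elicit the syndrome. Behaviour rated and reported as mean total score (±SEM).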

[27] = system: Rattus norvegicus; assay: In vivo ability (10.0 mg/kg) was to antagonize serotonin syndrome in rat; format: functional; procedure, shortened: as §4
[28] = target: T2, 5-hydroxytryptamine receptor 1A (Rattus norvegicus) (UniProt P19327); assay: In vitro ability to inhibit [3H]-8-OH-DPAT binding to 5-hydroxytryptamine 1A receptor of rat hippocampus at 1 uM; format: tissue-based
T2 sequence (whole entry): T1 sequence (P19327 whole entry)

[29] = species on record: Rattus norvegicus; assay: Anti psychotic activity was evaluated from the ability to block discrete trial conditioned avoidance response (CAR) of rats. (95%CI); 39 to 53; format: functional; procedure, shortened: as §1
[30] = target: T1, 5-hydroxytryptamine receptor 1A; assay: In vitro ability to inhibit [3H]-8-OH-DPAT binding to 5-hydroxytryptamine 1A receptor of rat hippocampus and value ranges from 15 - 31; format: tissue-based
[31] = system: Rattus norvegicus; assay: Compound was tested for antagonism of apomorphine-induced climbing behavior, after intraperitoneal dosing.; format: functional; details: ip
[32] = system: Rattus norvegicus; assay: Compound was tested for antagonism of apomorphine-induced stereotyped behavior, after intraperitoneal dosing and value ranges from 37.28 - 52.78; format: functional; details: ip; procedure, shortened: as §2
[33] = target: T1, 5-hydroxytryptamine receptor 1A; assay: In vitro ability to inhibit [3H]8-OH-DPAT binding to 5-hydroxytryptamine 1A receptor of rat hippocampus and the value ranges from 245 to 736; format: tissue-based
[34] = species on record: Rattus norvegicus; assay: as §3; format: functional; procedure, shortened: as §1; remark: listed apart in the source
[35] = target: T2, 5-hydroxytryptamine receptor 1A (Rattus norvegicus); assay: In vitro ability to inhibit [3H]8-OH-DPAT binding to 5-hydroxytryptamine 1A receptor of rat hippocampus at 1 uM; format: tissue-based
[36] = species on record: Rattus norvegicus; assay: Anti psychotic activity was evaluated from the ability to block discrete trial conditioned avoidance response (CAR) of rats and value ranges from 37 - 73; format: functional; procedure, shortened: as §1
[37] = target: T1, 5-hydroxytryptamine receptor 1A; assay: In vitro ability to inhibit [3H]8-OH-DPAT binding to 5-hydroxytryptamine 1A receptor of rat hippocampus and the value ranges from 25 - 84; format: tissue-based
[38] = species on record: Rattus norvegicus; assay: Anti psychotic activity was evaluated from the ability to block discrete trial conditioned avoidance response (CAR) of rats and the value ranges from 32-61; format: functional; procedure, shortened: as §1
[39] = system: Rattus norvegicus; assay: Compound was tested for antagonism of apomorphine-induced climbing behavior, after intraperitoneal dosing; 1.29-27.21; format: functional; details: ip
[40] = system: Rattus norvegicus; assay: Compound was tested for antagonism of apomorphine-induced stereotyped behavior, after intraperitoneal dosing.; format: functional; details: ip; procedure, shortened: as §2
[41] = target: T1, 5-hydroxytryptamine receptor 1A; assay: In vitro ability to inhibit [3H]8-OH-DPAT binding to 5-hydroxytryptamine 1A receptor of rat hippocampus and the value ranges from 12 to 20.; format: tissue-based
[42] = species on record: Rattus norvegicus; assay: Anti psychotic activity was evaluated from the ability to block discrete trial conditioned avoidance response (CAR) of rats, value ranges from 32-71.; format: functional; procedure, shortened: as §1

Structure (SMILES): Cl.Cl.O=C1C2C3CCC(C3)C2S(=O)(=O)N1CCCCN1CCN(c2ncccn2)CC1 (stereo not given)
Ki [7]: 53 nM | logP [8]: 1.72 | inhibition [9]: 36% | AB50 [5]: 40 mg/kg

Structure (SMILES): CN1CCN(C2=Nc3cc(Cl)ccc3Nc3ccccc32)CC1 [CLOZAPINE]
ED50 [10]: 4.55 mg/kg

Structure (SMILES): O=C1c2ccccc2S(=O)(=O)N1CCCCN1CCN(c2ncccn2)CC1 [IPSAPIRONE]
AB50 [23]: 42 mg/kg | ED50 [24]: 26 mg/kg | ED50 [25]: inactive | Mean [26]: 2.4 | Mean [27]: 8.4

Structure (SMILES): Cl.O=C1C2C3CCC(C3)C2S(=O)(=O)N1CCCCN1CCN(c2cncc(Cl)n2)CC1 (stereo not given)
inhibition [28]: 51% | inhibition [9]: 32% | AB50 [29]: 45 mg/kg

Structure (SMILES): Cl.Cl.O=C1C2C3CCC(O3)C2S(=O)(=O)N1CCCCN1CCN(c2cccc(C(F)(F)F)c2)CC1 (stereo not given)
Ki [30]: 22 nM | inhibition [4]: 0% | AB50 [5]: 40 mg/kg | ED50 [31]: 11.5 mg/kg | ED50 [32]: 44.4 mg/kg

Structure (SMILES): Cl.Cl.O=C1C2C3CCC(O3)C2S(=O)(=O)N1CCCCN1CCN(c2cnccn2)CC1 (stereo not given)
inhibition [35]: 25% | logP [8]: 1.14 | inhibition [9]: 0% | AB50 [36]: 48 mg/kg

Structure (SMILES): Cl.Cl.Cl.O=C1C2C3CCC(C3)C2S(=O)(=O)N1CCCCN1CCN(c2cccc(Cl)c2)CC1 (stereo not given)
Ki [37]: 45 nM | inhibition [9]: 98% | AB50 [38]: 41 mg/kg | ED50 [39]: 16 mg/kg | ED50 [40]: 34 mg/kg

Further lines, with some results ahead:

Ki [1]: 3300 nM
Structure (SMILES): Cl.O=C1C2C3CCC(O3)C2S(=O)(=O)N1CCCCN1CCN(c2nccnc2Cl)CC1 (stereo not given)
AB50 [2]: 48 mg/kg

Ki [3]: 34 nM | inhibition [4]: 55%
Structure (SMILES): Cl.Cl.Cl.O=C1C2C3CCC(O3)C2S(=O)(=O)N1CCCCN1CCN(c2cccc(Cl)c2)CC1 (stereo not given)
AB50 [5]: 40 mg/kg

Ki [6]: 14 nM
Structure (SMILES): Cl.O=C1C2C3C=CC(C4CC34)C2S(=O)(=O)N1CCCCN1CCN(c2cncc(Cl)n2)CC1 (stereo not given)
AB50 [5]: 40 mg/kg

Ki [11]: 550 nM | logP [8]: 1.64 | inhibition [12]: 21% | inhibition [13]: 6% | inhibition [14]: 0% | inhibition [15]: 8% | inhibition [16]: 0% | inhibition [21]: 36%
Structure (SMILES): Cl.O=C1C2C3CCC(O3)C2S(=O)(=O)N1CCCCN1CCN(c2cncc(Cl)n2)CC1 (stereo not given)
AB50 [5]: 34 mg/kg | ED50 [17]: 27 mg/kg | ED50 [18]: inactive | Mean [19]: 12.3 | Mean [20]: 2.1

Ki [22]: 9 nM | inhibition [4]: 43%
Structure (SMILES): Cl.Cl.O=C1c2ccccc2S(=O)(=O)N1CCCCN1CCN(c2cnccn2)CC1
AB50 [5]: 40 mg/kg

Ki [33]: 434 nM
Structure (SMILES): Cl.Cl.O=C1C2C3C=CC(C3)C2S(=O)(=O)N1CCCCN1CCN(c2ncccn2)CC1 (stereo not given)
AB50 [34]: 45 mg/kg

Ki [41]: 16 nM | inhibition [9]: 97%
Structure (SMILES): Cl.Cl.O=C1C2C3CCC(C3)C2S(=O)(=O)N1CCCCN1CCN(c2cccc(C(F)(F)F)c2)CC1 (stereo not given)
AB50 [42]: 43 mg/kg
